From ChEMBL document CHEMBL4011598, “Sulfonamides as Selective NaV1.7 Inhibitors: Optimizing Potency and Pharmacokinetics While Mitigating Metabolic Liabilities” (J Med Chem, 2017)
Active and inactive are the calls of the source. The rule behind the calls is not given here.

How the values were obtained:
[1] = system: Canis familiaris; assay: Unbound clearance in dog at 0.25 mg/kg, iv; format: ADME, organism-based, Canis lupus familiaris; conditions: in vivo
How it was run: (§1)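 Male dogs received a single 0.25 mg/kg iv dose in DMSO. Unbound clearance (CLu) is total clearance divided by fu, the unbound fraction in plasma.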

[2] = Intrinsic clearance in rat liver microsomes at 1 uM after 1 to 40 mins in presence of NADPH by LC-MS/MS analysis; format: ADME, microsome; conditions: read-out: CLH
[3] = Unbound fraction in mouse plasma at 5 uM by LC-MS/MS method; format: ADME, cell-free
[4] = Oral bioavailability in rat at 10 mg/kg; format: ADME, organism-based; conditions: in vivo
[5] = molecular target: T1, Sodium channel protein type 9 subunit alpha (Homo sapiens, UniProt Q15858); assay: Inhibition of human Nav1.7 at resting/closed state expressed in HEK293 cells at -140 mV holding potential by manual whole cell patch clamp electrophysiology assay; format: cell-based
[6] = molecular target: Sodium channel protein type 4 subunit alpha (Homo sapiens, UniProt P35499); assay: Inhibition of human Nav1.4 expressed in HEK293 cells assessed as reduction in peak inward current by ionworks quattro electrophysiology assay; format: cell-based
[7] = molecular target: Sodium channel protein type 3 subunit alpha (Homo sapiens, UniProt Q9NY46); assay: Inhibition of human Nav1.3 expressed in CHO cells assessed as reduction in peak inward current by ionworks quattro electrophysiology assay; format: cell-based
[8] = molecular target: Cytochrome P450 2D6 (Homo sapiens, UniProt P10635); assay: Inhibition of CYP2D6 (unknown origin); format: ADME
[9] = molecular target: T2, Cytochrome P450 3A4 (Homo sapiens, UniProt P08684); assay: Inhibition of CYP3A4 (unknown origin); format: ADME
[10] = Total clearance in dog at 0.25 mg/kg, iv; format: ADME, organism-based, Canis lupus familiaris; conditions: in vivo; how it was run: as §1
[11] = Ratio of unbound plasma concentration in C57Bl/6 mouse at 300 mg/kg, po to IC50 for human Nav1.7 at -125 mV holding potential
[12] = Unbound fraction in rat plasma at 5 uM by LC-MS/MS method; format: ADME, cell-free
[13] = system: Plasma; assay: Total plasma concentration in C57Bl/6 mouse at 30 mg/kg, po; format: ADME, organism-based; conditions: in vivo
[14] = system: Mus musculus; assay: Antipruriceptive activity in C57Bl/6 mouse assessed as reduction in number of histamine-induced scratching bouts at 30 to 300 mg/kg, po administered 4 hrs prior to histamine challenge measured over 15 mins; format: functional, organism-based
[15] = molecular target: Voltage-gated inwardly rectifying potassium channel KCNH2 (Homo sapiens, UniProt Q12809); assay: Inhibition of human hERG by patch clamp method
[16] = Volume of distribution at steady state in rat at 0.5 mg/kg, iv; format: ADME, organism-based; conditions: in vivo, read-out: Vdss
How it was run: (§2)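 Male rats given a single 0.5 mg/kg iv dose in DMSO. Unbound clearance (CLu) is total clearance divided by fu, the unbound fraction in plasma.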

[17] = molecular target: T1, Sodium channel protein type 9 subunit alpha; assay: Inhibition of human Nav1.7 expressed in HEK293 cells incubated for 3 to 5 mins at -125 mV holding potential by electrophysiology assay; format: cell-based
[18] = molecular target: Sodium channel protein type 1 subunit alpha (Homo sapiens, UniProt P35498); assay: Inhibition of human Nav1.1 expressed in HEK293 cells assessed as reduction in peak inward current by ionworks quattro electrophysiology assay; format: cell-based
[19] = system: Plasma; assay: Total plasma concentration in C57Bl/6 mouse at 300 mg/kg, po; format: ADME, organism-based; conditions: in vivo
[20] = system: Plasma; assay: Unbound plasma concentration in C57Bl/6 mouse at 300 mg/kg, po; format: ADME, organism-based; conditions: in vivo
[21] = molecular target: Cytochrome P450 2C9 (Homo sapiens, UniProt P11712); assay: Inhibition of CYP2C9 (unknown origin); format: ADME
[22] = molecular target: T1, Sodium channel protein type 9 subunit alpha; assay: Inhibition of human Nav1.7 expressed in HEK293 cells assessed as reduction in peak inward current by ionworks quattro electrophysiology assay; format: cell-based
[23] = system: Plasma; assay: Unbound plasma concentration in C57Bl/6 mouse at 30 mg/kg, po; format: ADME, organism-based; conditions: in vivo
[24] = molecular target: T3, PXR (NR1I2) (Homo sapiens, UniProt O75469); assay: Activation of human PXR at 10 uM in presence of rifampicin; format: ADME; conditions: read-out: Activity
T3 sequence (O75469 whole entry): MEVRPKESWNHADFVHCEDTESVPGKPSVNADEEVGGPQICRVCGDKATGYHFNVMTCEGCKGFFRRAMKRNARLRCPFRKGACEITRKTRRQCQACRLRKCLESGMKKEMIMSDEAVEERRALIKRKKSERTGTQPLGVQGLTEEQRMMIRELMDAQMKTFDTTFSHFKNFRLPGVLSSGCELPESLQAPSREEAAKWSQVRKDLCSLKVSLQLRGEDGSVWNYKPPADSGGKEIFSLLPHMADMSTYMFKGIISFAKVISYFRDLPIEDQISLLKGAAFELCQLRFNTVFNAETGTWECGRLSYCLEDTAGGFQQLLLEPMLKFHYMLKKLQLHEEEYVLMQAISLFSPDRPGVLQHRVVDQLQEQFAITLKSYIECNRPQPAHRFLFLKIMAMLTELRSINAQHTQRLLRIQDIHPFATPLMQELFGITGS

[25] = Half life in rat at 0.5 mg/kg, iv; format: ADME, organism-based; conditions: in vivo; how it was run: as §2
[26] = molecular target: T4, Cytochrome P450 1A2 (Homo sapiens, UniProt P05177); assay: Inhibition of CYP1A2 (unknown origin); format: ADME
T4 sequence (P05177 whole entry): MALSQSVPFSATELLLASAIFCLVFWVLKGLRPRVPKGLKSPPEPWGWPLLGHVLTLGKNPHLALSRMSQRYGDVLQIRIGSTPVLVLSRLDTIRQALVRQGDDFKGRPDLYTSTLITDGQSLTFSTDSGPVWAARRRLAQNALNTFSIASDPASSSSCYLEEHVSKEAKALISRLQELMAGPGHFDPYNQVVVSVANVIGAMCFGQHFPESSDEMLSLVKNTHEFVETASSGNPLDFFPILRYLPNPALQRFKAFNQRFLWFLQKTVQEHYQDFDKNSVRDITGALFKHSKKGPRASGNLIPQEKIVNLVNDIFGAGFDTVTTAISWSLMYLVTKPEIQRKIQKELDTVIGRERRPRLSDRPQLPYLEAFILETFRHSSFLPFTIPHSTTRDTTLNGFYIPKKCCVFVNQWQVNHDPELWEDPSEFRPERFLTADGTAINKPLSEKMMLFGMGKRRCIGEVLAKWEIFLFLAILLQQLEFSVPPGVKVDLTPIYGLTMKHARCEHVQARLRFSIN

[27] = molecular target: Sodium channel protein type 9 subunit alpha (Mus musculus, UniProt Q62205); assay: Inhibition of mouse Nav1.7 expressed in HEK293 cells incubated for 3 to 5 mins at -125 mV holding potential by electrophysiology assay; format: cell-based
[28] = molecular target: Sodium channel protein type 5 subunit alpha (Homo sapiens, UniProt Q14524); assay: Inhibition of human Nav1.5 expressed in HEK293 cells assessed as reduction in peak inward current by ionworks quattro electrophysiology assay; format: cell-based
[29] = Tmax in dog at 2 mg/kg, po; format: ADME, organism-based, Canis lupus familiaris; conditions: in vivo
[30] = molecular target: T2, Cytochrome P450 3A4; assay: Induction of CYP3A4 in human hepatocytes at 10 uM relative to rifampicin

T1 sequence (Q15858 whole entry): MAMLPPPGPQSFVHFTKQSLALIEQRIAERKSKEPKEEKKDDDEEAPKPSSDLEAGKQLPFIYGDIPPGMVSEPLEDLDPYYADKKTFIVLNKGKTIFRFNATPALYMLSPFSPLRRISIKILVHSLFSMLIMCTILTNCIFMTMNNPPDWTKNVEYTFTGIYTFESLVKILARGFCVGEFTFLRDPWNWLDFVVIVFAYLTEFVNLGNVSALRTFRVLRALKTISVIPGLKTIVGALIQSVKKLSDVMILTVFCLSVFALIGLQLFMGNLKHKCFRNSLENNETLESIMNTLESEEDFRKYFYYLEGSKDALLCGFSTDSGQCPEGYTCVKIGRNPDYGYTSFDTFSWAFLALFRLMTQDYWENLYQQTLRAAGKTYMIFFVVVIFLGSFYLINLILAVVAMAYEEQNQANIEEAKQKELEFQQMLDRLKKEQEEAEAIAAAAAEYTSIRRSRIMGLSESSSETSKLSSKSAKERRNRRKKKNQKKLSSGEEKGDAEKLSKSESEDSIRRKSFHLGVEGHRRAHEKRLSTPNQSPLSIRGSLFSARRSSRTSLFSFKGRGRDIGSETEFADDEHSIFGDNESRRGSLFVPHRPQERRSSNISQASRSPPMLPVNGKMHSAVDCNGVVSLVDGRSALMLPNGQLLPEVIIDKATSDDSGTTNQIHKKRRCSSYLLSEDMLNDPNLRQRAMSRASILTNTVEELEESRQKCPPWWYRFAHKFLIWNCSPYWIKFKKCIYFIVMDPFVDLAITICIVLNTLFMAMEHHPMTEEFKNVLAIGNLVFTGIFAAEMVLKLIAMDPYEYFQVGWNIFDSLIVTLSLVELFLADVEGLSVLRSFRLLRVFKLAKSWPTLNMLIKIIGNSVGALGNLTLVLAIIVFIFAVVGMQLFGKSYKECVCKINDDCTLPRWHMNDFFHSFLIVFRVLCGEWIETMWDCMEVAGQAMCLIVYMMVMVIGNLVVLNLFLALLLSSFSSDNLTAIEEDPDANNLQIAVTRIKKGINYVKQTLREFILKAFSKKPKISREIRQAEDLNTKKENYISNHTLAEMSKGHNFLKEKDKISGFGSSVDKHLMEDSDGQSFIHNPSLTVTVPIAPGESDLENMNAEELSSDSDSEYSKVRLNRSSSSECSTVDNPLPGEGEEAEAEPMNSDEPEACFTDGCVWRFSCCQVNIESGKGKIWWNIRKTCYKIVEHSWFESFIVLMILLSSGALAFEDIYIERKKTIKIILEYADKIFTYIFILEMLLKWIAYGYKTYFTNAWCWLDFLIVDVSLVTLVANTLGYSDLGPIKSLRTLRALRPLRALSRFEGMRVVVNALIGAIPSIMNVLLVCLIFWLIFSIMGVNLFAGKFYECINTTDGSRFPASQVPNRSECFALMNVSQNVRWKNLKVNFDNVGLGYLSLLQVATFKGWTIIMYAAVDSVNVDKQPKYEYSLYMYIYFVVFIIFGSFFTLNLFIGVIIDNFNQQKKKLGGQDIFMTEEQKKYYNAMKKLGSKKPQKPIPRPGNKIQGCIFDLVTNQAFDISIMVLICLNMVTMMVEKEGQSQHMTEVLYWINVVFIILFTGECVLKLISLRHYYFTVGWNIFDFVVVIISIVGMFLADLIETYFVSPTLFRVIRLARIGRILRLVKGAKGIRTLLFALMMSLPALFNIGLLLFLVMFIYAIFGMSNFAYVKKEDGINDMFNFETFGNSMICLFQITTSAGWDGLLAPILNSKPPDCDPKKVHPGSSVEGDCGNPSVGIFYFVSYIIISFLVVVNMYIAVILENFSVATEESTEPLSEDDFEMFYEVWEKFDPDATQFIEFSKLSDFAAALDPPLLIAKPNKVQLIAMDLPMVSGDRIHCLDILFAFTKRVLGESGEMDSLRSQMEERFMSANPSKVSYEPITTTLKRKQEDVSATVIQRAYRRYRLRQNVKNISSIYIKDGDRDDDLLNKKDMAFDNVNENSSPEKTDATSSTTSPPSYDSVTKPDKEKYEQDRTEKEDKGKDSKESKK
T2 sequence (P08684 whole entry): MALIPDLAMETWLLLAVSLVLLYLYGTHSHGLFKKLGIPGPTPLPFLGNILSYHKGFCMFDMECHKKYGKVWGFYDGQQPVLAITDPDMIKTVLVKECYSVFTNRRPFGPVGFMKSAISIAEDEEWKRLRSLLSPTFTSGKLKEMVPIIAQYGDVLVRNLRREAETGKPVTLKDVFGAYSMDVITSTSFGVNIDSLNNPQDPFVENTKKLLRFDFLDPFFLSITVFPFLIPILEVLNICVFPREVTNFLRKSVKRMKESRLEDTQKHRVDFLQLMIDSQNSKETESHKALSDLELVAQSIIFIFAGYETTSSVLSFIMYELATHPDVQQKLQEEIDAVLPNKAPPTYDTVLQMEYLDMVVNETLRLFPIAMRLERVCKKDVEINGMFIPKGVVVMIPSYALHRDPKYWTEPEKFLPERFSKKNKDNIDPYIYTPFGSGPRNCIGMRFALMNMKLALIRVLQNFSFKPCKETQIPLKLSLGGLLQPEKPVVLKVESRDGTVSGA
Chain of Sodium channel protein type 3 subunit alpha (Q9NY46 whole entry): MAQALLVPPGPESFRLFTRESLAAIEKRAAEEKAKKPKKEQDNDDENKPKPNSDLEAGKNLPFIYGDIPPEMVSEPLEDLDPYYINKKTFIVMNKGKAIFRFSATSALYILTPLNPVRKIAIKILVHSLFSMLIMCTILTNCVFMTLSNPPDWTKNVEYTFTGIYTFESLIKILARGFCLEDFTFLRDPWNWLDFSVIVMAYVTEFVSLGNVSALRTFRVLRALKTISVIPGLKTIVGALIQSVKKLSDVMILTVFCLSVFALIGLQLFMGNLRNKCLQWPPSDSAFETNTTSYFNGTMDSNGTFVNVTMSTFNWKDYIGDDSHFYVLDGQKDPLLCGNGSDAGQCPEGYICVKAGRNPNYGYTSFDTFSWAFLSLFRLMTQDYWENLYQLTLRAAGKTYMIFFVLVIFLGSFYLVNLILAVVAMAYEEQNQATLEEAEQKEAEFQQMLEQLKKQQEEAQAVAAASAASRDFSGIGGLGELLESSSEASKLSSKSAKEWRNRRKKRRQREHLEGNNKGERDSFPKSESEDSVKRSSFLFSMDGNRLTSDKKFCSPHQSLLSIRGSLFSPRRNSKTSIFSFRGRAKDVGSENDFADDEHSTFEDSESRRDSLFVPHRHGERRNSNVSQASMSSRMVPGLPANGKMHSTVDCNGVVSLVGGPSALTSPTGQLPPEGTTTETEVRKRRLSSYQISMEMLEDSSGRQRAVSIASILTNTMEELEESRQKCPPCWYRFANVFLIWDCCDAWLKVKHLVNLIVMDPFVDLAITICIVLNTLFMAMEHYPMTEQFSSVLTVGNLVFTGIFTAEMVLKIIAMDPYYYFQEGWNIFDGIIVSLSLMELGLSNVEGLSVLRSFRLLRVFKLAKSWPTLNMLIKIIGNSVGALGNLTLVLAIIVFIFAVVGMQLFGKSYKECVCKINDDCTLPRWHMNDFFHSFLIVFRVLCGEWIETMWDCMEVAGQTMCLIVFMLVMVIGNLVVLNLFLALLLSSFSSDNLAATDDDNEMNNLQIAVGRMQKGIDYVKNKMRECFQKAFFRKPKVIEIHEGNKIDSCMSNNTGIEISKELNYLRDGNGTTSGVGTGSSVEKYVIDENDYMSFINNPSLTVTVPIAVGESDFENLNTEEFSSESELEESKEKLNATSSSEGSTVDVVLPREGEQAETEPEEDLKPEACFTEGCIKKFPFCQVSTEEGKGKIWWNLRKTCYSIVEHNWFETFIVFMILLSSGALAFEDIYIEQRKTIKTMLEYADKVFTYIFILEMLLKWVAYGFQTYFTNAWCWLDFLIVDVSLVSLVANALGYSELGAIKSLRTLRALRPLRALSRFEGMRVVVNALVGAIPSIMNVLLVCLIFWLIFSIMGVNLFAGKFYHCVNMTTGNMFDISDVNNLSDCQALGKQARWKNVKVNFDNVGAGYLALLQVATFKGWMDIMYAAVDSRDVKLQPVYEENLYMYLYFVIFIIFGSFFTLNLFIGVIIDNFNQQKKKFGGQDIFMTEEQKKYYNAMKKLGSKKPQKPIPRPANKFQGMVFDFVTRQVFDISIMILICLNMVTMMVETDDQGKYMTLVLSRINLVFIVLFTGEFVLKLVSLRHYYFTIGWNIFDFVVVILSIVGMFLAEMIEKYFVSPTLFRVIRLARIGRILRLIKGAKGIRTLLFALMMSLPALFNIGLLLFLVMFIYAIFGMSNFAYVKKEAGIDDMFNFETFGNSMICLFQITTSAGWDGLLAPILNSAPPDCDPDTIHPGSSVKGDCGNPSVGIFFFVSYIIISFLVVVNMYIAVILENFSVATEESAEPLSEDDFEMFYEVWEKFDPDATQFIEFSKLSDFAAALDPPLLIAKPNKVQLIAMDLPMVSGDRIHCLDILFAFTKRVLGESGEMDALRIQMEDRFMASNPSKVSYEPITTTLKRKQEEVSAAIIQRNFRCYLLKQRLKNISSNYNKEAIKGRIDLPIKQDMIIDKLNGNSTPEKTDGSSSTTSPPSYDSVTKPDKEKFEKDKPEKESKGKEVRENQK
Chain of Cytochrome P450 2D6 (P10635 whole entry): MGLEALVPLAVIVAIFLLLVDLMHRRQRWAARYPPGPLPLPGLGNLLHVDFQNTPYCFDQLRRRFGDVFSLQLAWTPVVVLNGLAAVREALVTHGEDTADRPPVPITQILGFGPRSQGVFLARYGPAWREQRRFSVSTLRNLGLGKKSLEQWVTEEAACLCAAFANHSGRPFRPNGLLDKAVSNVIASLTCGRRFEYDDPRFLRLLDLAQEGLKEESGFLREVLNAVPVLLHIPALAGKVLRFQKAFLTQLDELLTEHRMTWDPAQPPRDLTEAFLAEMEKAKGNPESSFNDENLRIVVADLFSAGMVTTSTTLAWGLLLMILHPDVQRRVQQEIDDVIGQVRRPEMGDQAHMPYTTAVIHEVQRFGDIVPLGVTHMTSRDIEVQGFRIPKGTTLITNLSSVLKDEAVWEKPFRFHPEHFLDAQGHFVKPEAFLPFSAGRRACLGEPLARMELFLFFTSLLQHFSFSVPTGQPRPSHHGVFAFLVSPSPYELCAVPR

COc1cc(-c2cccc(C(F)(F)F)c2)c(F)cc1-c1nccc2cc(S(=O)(=O)Nc3ccon3)ccc12
CL free [1]: 60 mL/min/kg
microsomal CLint at 1 µM [2]: < 14 µL/min/mg
fraction unbound at 5 µM [3]: 0.0116
bioavailability [4]: 54%
IC50 [5]: 4 µM
IC50 [6]: 12 µM
IC50 [7]: 6.9 µM
IC50 [8]: > 15 µM
IC50 [9]: > 15 µM
clearance [10]: 0.383 mL/min/kg
Ratio [11]: 45
fraction unbound at 5 µM [12]: 0.0087
concentration [13]: 21.2 µM
Activity [14]: Active
IC50 [15]: > 10 µM
Vd [16]: 2.1 L/kg
IC50 [17]: 0.036 µM
IC50 [18]: 17 µM
concentration [19]: 137 µM
Cp(f) [20]: 1.59 µM
IC50 [21]: 0.43 µM
IC50 [22]: 0.017 µM
Cp(f) [23]: 0.246 µM
activity at 10 µM [24]: 1%
half-life [25]: 6.2 h
IC50 [26]: > 15 µM
IC50 [27]: 0.036 µM
IC50 [28]: 12 µM
Tmax [29]: 2 h
Activity [30]: 7%
